The source made the active and inactive calls. No cut-off for these calls is given here.
Legend:
[1] = system: SW-620; assay: cells; assay type: functional; conditions: Homo sapiens, SW-620, 72 h
[2] = system: PC-3; assay: cells; assay type: functional; conditions: Homo sapiens, PC-3, 72 h
[3] = target: Histone deacetylase; assay: Inhibition of HDAC in human HeLa cell nuclear extracts using Ac-Arg-Gly-Lys(Ac)-AMC substrate by fluorimetry; assay type: protein assay
[4] = system: K562; assay: cells; assay type: functional; conditions: Homo sapiens, K562, 72 h
[5] = system: OVCAR-3; assay: cells; assay type: functional; conditions: Homo sapiens, OVCAR-3, 72 h
[6] = target: Histone deacetylase (Homo sapiens) (UniProt Q13547+O15379+Q9UBN7+Q92769+Q9UQL6+Q8WUI4+Q9BY41+Q96DB2+P56524+Q9UKV0+Q969S8); assay: Inhibition of HDAC in human MDA-MB-231 cells assessed as stimulation of histone H3 acetylation at 5 uM incubated for 24 hrs by Western blot; assay type: cell-based
Summary of the method: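 MDA-MB-231 cells in 35-mm dishes, dosed 24 h at graded concentrations, then trypsinized and PBS-washed. Lysed in RIPA (50 mM Tris-HCl pH 7.5, protease and phosphatase inhibitors) for 30 min at 4 °C, then cleared at 12,000g. Lysate, 60 μg protein by BCA, run on SDS-PAGE and PVDF. Blotted with anti-acetyl-histone H3 and HRP anti-rabbit, read by ECL.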

[7] = system: A549; assay: cells; assay type: functional; conditions: Homo sapiens, A549, 72 h
[8] = system: COLO 205; assay: cells; assay type: functional; conditions: Homo sapiens, COLO 205, 72 h
[9] = system: HepG2; assay: cells; assay type: functional; conditions: Homo sapiens, HepG2, 72 h
[10] = system: MDA-MB-231; assay: cells; assay type: functional; conditions: Homo sapiens, MDA-MB-231, 72 h

| SMILES | GI50 [1] [nM] | GI50 [2] [nM] | IC50 [3] [nM] | GI50 [4] [nM] | GI50 [5] [nM] | histone H3 acetylation activity (active/not active) [6] | GI50 [7] [nM] | GI50 [8] [nM] | GI50 [9] [nM] | GI50 [10] [nM] |
| --- | --- | --- | --- | --- | --- | --- | --- | --- | --- | --- |
| O=C(/C=C/c1cn(Cc2nc3ccccc3s2)nn1)NO | 1500 | 2900 | 41 | 2600 | 3600 | inactive | 2100 | 1500 | 8800 | – |
| NC(=O)CCC(c1nc2ccccc2o1)n1cc(/C=C/C(=O)NO)nn1 (racemic) | – | – | 49 | – | – | – | 21800 | – | 14000 | 9500 |
| O=C(/C=C/c1cn(C/C=C/c2ccccc2)nn1)NO | 480 | 1300 | 104 | 550 | 1100 | – | 1900 | 1100 | 3200 | – |
| CCC(C)C(c1nc2ccccc2o1)n1cc(/C=C/C(=O)NO)nn1 (racemic) | – | – | 4 | – | – | – | 520 | – | 1700 | 190 |
| O=C(O)CCC(c1nc2ccccc2o1)n1cc(/C=C/C(=O)NO)nn1 (racemic) | – | – | 333 | – | – | – | > 20000 | – | > 20000 | > 20000 |
| O=C(O)CC(c1nc2ccccc2o1)n1cc(/C=C/C(=O)NO)nn1 (racemic) | – | – | 140 | – | – | – | > 20000 | – | > 20000 | > 20000 |
| O=C(/C=C/c1cn(C(Cc2ccccc2)c2nc3ccccc3o2)nn1)NO (racemic) | – | – | 219 | – | – | – | 4400 | – | 5900 | 5500 |

Reference: ChEMBL document CHEMBL2034936, “Discovery and extensive in vitro evaluations of NK-HDAC-1: a chiral histone deacetylase inhibitor as a promising lead” (J Med Chem, 2012)
